Compounds with a hit are over-represented: about 3% of the library has one in this group of screens.
S1P1 ag-PAM: agonists and agonism potentiators of human S1P1 receptor; AID 449; 56,000 tested, 0.57% active; activation, % at 9.5 µM; S1P1 CRE-bla cells, forskolin, beta-lactamase FRET, potentiator mode; S1P1 agonist co-added at EC20, 2 nM; 100% = saturating reference agonist, 0% = basal;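 active = activation above a cutoff set at the mean activation of all tested compounds plus 3 SD, cut at about 54% in these data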;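 note: forskolin at 4 µM as EC80 and the EC20 agonist is SEW2871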
Target sequence (P21453 whole entry, looked up): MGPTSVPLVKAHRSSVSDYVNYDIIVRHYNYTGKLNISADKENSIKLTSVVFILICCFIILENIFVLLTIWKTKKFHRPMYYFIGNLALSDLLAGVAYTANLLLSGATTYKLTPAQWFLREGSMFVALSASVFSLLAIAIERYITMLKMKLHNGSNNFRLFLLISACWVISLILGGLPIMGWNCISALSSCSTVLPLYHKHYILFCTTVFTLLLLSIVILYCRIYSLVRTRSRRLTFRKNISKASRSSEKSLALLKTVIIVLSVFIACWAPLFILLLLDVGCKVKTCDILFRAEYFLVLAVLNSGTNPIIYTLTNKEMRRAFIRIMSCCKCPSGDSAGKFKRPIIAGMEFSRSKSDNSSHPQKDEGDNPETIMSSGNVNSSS
5-HT1A blocker: 5-HT1a (human) receptor antagonism. P08908. CHO 5-HT1a Ga15 NFAT-bla reporter, antagonist mode. inhibition, % at 10 µM. 62,000 tested, 0.68% active;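 active = inhibition above the mean of all tested compounds plus 3 SD, cut at about 43% in these data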;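 note: receptor stimulated by 5-CT agonist at 100 nM near EC80; beta-lactamase reporter measured by ratiometric fluorescence of a cleavable substrate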
HTR1E agonist: activates the human 5-HT1E serotonin receptor | P28566 | CHO 5-HT1E Ga15 NFAT-bla reporter, FRET; 0% DMSO wells, 100% control agonist wells | activation, % at 6 µM | 65,000 tested, 0.69% active;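 active = activation above a set limit, the screen-wide mean activation plus 3 SD, cut at about 8.5% in these data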
5HT1a ag: 5-HT1a (human) receptor agonism; P08908; CHO 5-HT1a Ga15 NFAT-bla reporter, FRET ratio; 0% basal, 100% maximal reference agonist; activation, % at 10 µM; 65,000 tested, 0.56% active;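 active = activation above the screen-wide mean activation plus 3 SD, cut at about 19% in these data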
5HT1E antag: blocks the human 5-HT1E serotonin receptor | P28566 | CHO 5-HT1E Ga15 NFAT-bla reporter, FRET, antagonist | inhibition, % at 6 µM | 65,000 tested, 0.99% active;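 active = inhibition above a set limit, the mean inhibition across every tested compound plus 3 SD, cut at about 29% in these data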;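 note: signal is the 460 over 535 nm emission ratio of beta-lactamase substrate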
S1P3 ag: activates the human S1P3 receptor | Q99500 | S1P3 NFAT-BLA reporter cells, agonism, FRET ratio; relative to 1 µM S1P, basal subtracted | activation, % at 4.5 µM | 60,000 tested, 0.1% active;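 active = activation above the screen-wide mean plus 3 SD, cut at about 4.5% in these data, passing the limit was not always enough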
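Measure – % activation relative to 1 µM S1P (100%), per plate · System – stable CHO line with human S1P3, Gα16, NFAT-BLA reporter · Timing – cells plated overnight, compound 4 h 37 °C, substrate 2 h RT · Technique – fluorescent BLA substrate, ex 405 nm, em 460/535 nm ratio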
Of the large screens only hits and unclear results are named; the others gave an inactive call.

CN(C)c1oc(-c2ccc(OCc3ccccc3)cc2)nc1C#N	S1P1 ag-PAM 72
COc1ccc(N2C(=O)C3CCCN3C2c2cccc(OC)c2OC)cc1 (centres undefined)	5HT1a ag 101
CCCn1nc(NS(=O)(=O)c2ccccc2)c2cc3ccccc3nc21	5HT1a ag 24
COc1nc(OC)nc(N2CCC(C(=O)Nc3cccc4c3CCCC4)CC2)n1	5HT1a ag 22
CC(=O)NCc1ccc(C(=O)CSc2nnc(-c3ccncc3)n2Cc2ccccc2)o1	HTR1E agonist 12
Cc1oc(-c2cccs2)nc1CS(=O)CC(=O)NC1CCCCCC1 (centres undefined)	none
CCc1cc(-c2[nH]ncc2-c2ccc3c(c2)OCO3)c(O)cc1O	S1P1 ag-PAM 69
Cc1c(C(=O)NCc2cccnc2)oc2ccccc12	5HT1E antag 32.6
CCOC(=O)N1CC=C2C(C#N)=C(N)C(C#N)(C#N)[C@H](c3ccc(OCC)c(OCC)c3)[C@H]2C1	none
N=c1sccn1CC(=O)Nc1ccccc1-c1ccccc1	none (no result: S1P1 ag-PAM, S1P3 ag)
O=C(c1ccco1)N1CCN(/C(=N/S(=O)(=O)c2cccs2)c2ccccc2Cl)CC1	5HT1a ag 29
Cc1nc(SC2C=CS(=O)(=O)C2)n[nH]1 (centres undefined)	none (no result: 5-HT1A blocker)
Cc1ccc2c(c1)[nH]c1c(=O)n(Cc3ccccn3)cnc12	none
CCC(CC)c1nc2cc(OC)c(OC)cc2c(=O)o1	HTR1E agonist 35.0 (no result: 5-HT1A blocker)
CCN1CCN(C(=O)CS(=O)Cc2nc(-c3ccc(OC)cc3)oc2C)CC1 (centres undefined)	none
CCS(=O)(=O)CCSc1nc2ccccc2o1	none (no result: S1P1 ag-PAM)
CCCN(CCC)C(=O)c1c(C)[nH]c(C(=O)OCC)c1C	none
CCN(CC)CCOc1cccc(C(C)C)c1	HTR1E agonist 13
CCOC(=O)C(C)Sc1nnc(-c2ccccc2O)n1Cc1ccccc1 (centres undefined)	none
O=C1CSC(c2ccncc2)N1Cc1ccco1 (centres undefined)	none (no result: S1P1 ag-PAM, S1P3 ag)
CCOC(=O)N1CCN(Cc2nc3c(c(=O)n(C)c(=O)n3C)n2CCC(C)C)CC1	none
Cn1cccc1Cc1nnc(SCC(=O)NC2CCCCC2)n1CCc1ccccc1	none
COC(=O)C1CCN(C(=O)C(C)Oc2ccc(Cl)cc2Cl)CC1 (centres undefined)	5HT1a ag 90 (no result: S1P1 ag-PAM, S1P3 ag)
Cc1cc(-c2nn3c(-c4ccccc4)nnc3s2)c2ccccc2n1	5HT1E antag 30
CC(CCc1ccccc1)NC(=O)CSc1nc(N)cc(N)n1 (centres undefined)	HTR1E agonist 57.8
Cc1c(NC(=O)c2cnn3c2NC(c2ccco2)CC3C(F)(F)F)c(=O)n(-c2ccccc2)n1C (centres undefined)	none
CCOC(=O)C1CCN(c2ncnc3c2cnn3-c2ccccc2)CC1	5HT1a ag 30.1
COC(=O)c1nn2c(C(F)(F)F)cc(-c3ccc(Br)o3)nc2c1Br	none (no result: 5-HT1A blocker)
COCc1c(C(=O)OCC(=O)N2c3ccccc3NC(=O)C2(C)C)oc2ccccc12	none
Cc1ccc(CNC(=O)c2cc3c(=O)n4cccc(C)c4nc3n(CC3CCCO3)c2=N)cc1 (centres undefined)	none
COc1nc(NCCc2ccc(OC)c(OC)c2)nc(OC)n1	none
Cc1noc(C)c1CSc1nc2ccccc2c(=O)n1-c1ccc(F)cc1F	5-HT1A blocker 46
Cc1cc(C)n(-c2nc(NCc3cccnc3)c3c4c(sc3n2)COC(C)(C)C4)n1	S1P3 ag 13
CCN(CC)CCCCOc1ccccc1OC	HTR1E agonist 10
CC1=C(C(=O)OCc2ccc3c(c2)OCO3)C(c2ccc(Cl)cc2)NC(=O)N1 (centres undefined)	S1P1 ag-PAM 113, 5-HT1A blocker 50, 5HT1E antag 43
O=C(CSc1nc2ccccc2c(=O)n1CC1CCCCC1)N1CCOCC1	none (no result: 5-HT1A blocker)
Cc1noc(C)c1COC(=O)c1cc2c3ccccc3n(C)c2s1	none
CN1CCN(C2=C(Cl)C(=O)N(Cc3ccccc3)C2=O)CC1	HTR1E agonist 17
CSCC[C@H](NC(=O)Nc1ccc(C)cc1C)C(=O)O	5HT1a ag 111
O=C(COC(=O)c1ccco1)NCc1ccco1	none
